From PubChem BioAssay
An excerpt weighted towards active compounds, which were near 1.9% of everything screened.
MT stabilize HCS = microtubule stabilization, imaging screen; HeLa tubulin immunostaining HCS, 24 h; share of cells brighter than vehicle mean+2SD; % tubulin-high responders, % at 10 µM; actives 0.83% (n = 200,000); AID 2205;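 active = plate Z-score above 3 for both tubulin-high and condensed-nucleus cell shares, with cell loss under 80%, at 10 µM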;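 note: anti alpha tubulin signal scored within the nucleus-defined area of each cell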
b-catenin transl = modulators of beta-catenin nuclear translocation. HeLa beta-catenin nuclear translocation, immunofluorescence imaging. nuclear translocation activity, % at 5 µM. actives 0.3% (n = 190,000);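 active = nuclear translocation activity above 50% at 5 µM, with a well cell count of 50 or more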;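 note: per-cell ratio of nuclear to cytoplasmic median beta-catenin stain intensity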
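System: Human HeLa cells, endogenous beta-catenin | Compound dosing: 5 µM primary, 0.02–20 µM confirmation | Timing: 24 h compound exposure at 37°C, 5% CO2 | Measured by: Fluorescence imaging of beta-catenin antibody stain plus DAPI | Read-out basis: % activation of per-cell nuclear versus cytoplasmic median beta-catenin signal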
ROMK mod = modulates human ROMK potassium channel activity. P48048. Tet-inducible ROMK, thallium flux fluorescence; actives lie on both sides. B-score at 10 µM. actives 2% (n = 130,000);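 active = signal ratio slope over the read window, or its plate-corrected B-score, at least 3 SD from the plate mean, either direction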;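 note: B-score of the F/F0 ratio slope over 7 to 12 s after thallium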
Target sequence (P48048 whole entry, looked up): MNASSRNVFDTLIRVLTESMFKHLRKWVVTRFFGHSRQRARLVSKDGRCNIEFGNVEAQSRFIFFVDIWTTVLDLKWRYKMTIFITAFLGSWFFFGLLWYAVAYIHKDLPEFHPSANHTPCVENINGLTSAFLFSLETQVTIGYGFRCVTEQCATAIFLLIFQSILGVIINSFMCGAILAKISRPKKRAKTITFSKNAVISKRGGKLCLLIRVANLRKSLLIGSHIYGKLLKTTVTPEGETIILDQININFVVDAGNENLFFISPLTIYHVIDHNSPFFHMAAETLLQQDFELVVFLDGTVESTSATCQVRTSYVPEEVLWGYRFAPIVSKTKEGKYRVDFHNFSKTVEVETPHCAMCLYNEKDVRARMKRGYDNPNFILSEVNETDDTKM
Of the large screens only hits and unclear results are named; the others gave an inactive call.

O=C(Sc1cccc2cccnc12)c1ccc(F)cc1	ROMK mod 8.7
CCOC(=O)C(C)Oc1cccc2c(=O)n(CC(=O)NCc3ccc4c(c3)OCO4)ccc12 (centres undefined)	MT stabilize HCS 16, b-catenin transl 73 (no result: ROMK mod)
Cc1ccc2cc(CN(Cc3ccco3)C(=O)c3cccs3)c(=O)[nH]c2c1	MT stabilize HCS 34 (no result: b-catenin transl)
COc1cccc(C2=CC(c3ccc(N(C)C)cc3)n3nnnc3N2)c1 (centres undefined)	MT stabilize HCS 42
COC(=O)CSC1=C(C#N)C(c2ccccc2)CC(=O)N1 (centres undefined)	none (no result: b-catenin transl, ROMK mod)
O=C1C=C(Nc2cccc(Cl)c2)CC(c2ccco2)C1 (centres undefined)	none
CCOC(=O)C1CCN(C2CC(=O)N(c3cccc(Cl)c3)C2=O)CC1 (centres undefined)	none (no result: ROMK mod)
COc1ccc2c(c1)CCCC21NC(=O)N(CC(=O)NC(=O)NCc2ccccc2)C1=O (centres undefined)	none
COc1cccc(C2=NOC(C(=O)NCc3cccs3)C2)c1 (centres undefined)	MT stabilize HCS 22, b-catenin transl 98 (no result: ROMK mod)
N/C(Cc1ccc(Cl)cc1)=N\OC(=O)C1CCCCC1	none
COCCNC(=S)N(C)C1(c2ccccc2Cl)CCCCC1=O (centres undefined)	none
O=c1oc2ccccc2c(Nc2cc3ccccc3cc2O)c1[N+](=O)[O-]	MT stabilize HCS 17
CC1(C)c2ssc(=S)c2-c2ccccc2N1C(=O)c1ccco1	none
Cc1nc2cc(NC(=O)Nc3ccc(Br)cc3)ccc2o1	none
Cc1ccc(C(=O)NNC(=O)/C=C\C(=O)O)cc1	none (no result: MT stabilize HCS)
CC(C)C(=O)N1CCN(c2ccc(NC(=O)c3ccc([N+](=O)[O-])o3)cc2)CC1	none
CCc1c(C)nc2ncnn2c1NCCc1ccc(OC)cc1	MT stabilize HCS 37, b-catenin transl 85 (no result: ROMK mod)
COc1ccc(/C(N)=N/O)c(OC)c1	none
CCCCn1c(SCC(=O)/C(C#N)=C(\C)N)nc2ccccc2c1=O	ROMK mod 3
Cc1ccc(C2NC(=O)c3ccccc3N2)s1 (centres undefined)	MT stabilize HCS 43, b-catenin transl 94 (no result: ROMK mod)
CN(C(=O)c1ccc(COc2ccccc2Br)o1)c1ccccc1	none
COc1ccc(CN(C(C)=O)c2cccc(C)c2C)cc1	MT stabilize HCS 43 (no result: ROMK mod)
CN(Cc1ccccc1)C(=O)c1ccccc1-c1ccccc1	none
CCOC(=O)C1=C(Cc2ccc(OC)cc2)C(=O)c2ccccc2C1=O	MT stabilize HCS 45 (no result: ROMK mod)
CN(Cc1ccccc1)c1ncnc2ccc(Br)cc12	ROMK mod -4.7 (no result: b-catenin transl)
CCc1ccc(OCC(=O)Nc2ncn[nH]2)cc1	none (no result: ROMK mod)
Cc1ccc2c(c1)nnn2C1CCN(C(=O)NCc2ccccc2)CC1	none
CC(C)N1C(=S)N(Cc2ccco2)C(=O)C1CC(=O)Nc1ccccc1 (centres undefined)	none
CCOc1cc(/C=C2\NC(=S)N(c3c(C)n(C)n(-c4ccccc4)c3=O)C2=O)ccc1O	none (no result: ROMK mod)
CCOc1ccc(/C=N/NC(=O)Cc2cccs2)cc1	none (no result: MT stabilize HCS, ROMK mod)
O=C(/C=C/c1cccc([N+](=O)[O-])c1)n1cnc2ccccc21	none
Cc1ccc(S(=O)(=O)c2cnc(-c3ccccc3)nc2N2CCN(C)CC2)cc1	none
COC(=O)CSC1=C(C#N)C(c2ccsc2)CC(=O)N1 (centres undefined)	MT stabilize HCS 45 (no result: ROMK mod)
CCC(CC)C(=O)c1c[nH]c(C(=O)N2CCN(c3ccc(OC)cc3)CC2)c1	none
CN=C1CC(SC)=C1c1ccc(C)cc1	ROMK mod -2.9
Cc1ccc(Nc2ccc(C(=O)NCCc3ccccc3)cn2)cc1	none
CC(Nc1cc(N2CCCC2)ccc1[N+](=O)[O-])c1ccccc1 (centres undefined)	none (no result: ROMK mod)
O=C(O)c1ccccc1NC(=S)NC(=O)c1sc2ccccc2c1Cl	none
CCC1=Nc2cc(C(=O)NCc3cccnc3)ccc2Sc2ccc(C)cc21	b-catenin transl 64 (no result: MT stabilize HCS, ROMK mod)
CCCc1cc(C(=O)N/N=C/c2ccc(C)o2)c2ccccc2n1	MT stabilize HCS 44
CCCCCCn1ccc(=N)cc1	none (no result: ROMK mod)
O=C1C(=O)c2ccc(-c3ccccc3)cc2-c2ccccc21	none
COc1ccccc1CNC(=O)C1CC(c2cccc([N+](=O)[O-])c2)=NO1 (centres undefined)	MT stabilize HCS 48 (no result: ROMK mod)
O=C(OCn1ncc(Br)c(Br)c1=O)c1c(F)cccc1F	ROMK mod -4.2
O=C(COc1ccccc1C(=O)c1cnn(-c2ccccc2)c1)Nc1ccccc1	none (no result: ROMK mod)
CCc1c(C)nc2ncnn2c1N1CCC(C(=O)NCc2cccc(OC)c2)CC1	none (no result: ROMK mod)
Cc1ccccc1-c1noc(CCC(=O)NCc2ccco2)n1	none (no result: MT stabilize HCS, ROMK mod)
CCCN1CCC(=NNc2ccc(S(=O)(=O)N3CCOCC3)cc2[N+](=O)[O-])CC1	MT stabilize HCS 14, b-catenin transl 120
Cc1cc(C(=O)CSc2nnnn2-c2ccccc2)c(C)n1-c1ccc2c(c1)OCO2	none
CCc1ccc(NC(=O)CNC(=O)c2cn(-c3ccccc3OC)c(=O)c3ccccc23)cc1	none (no result: b-catenin transl)
CCn1nc([N+](=O)[O-])c(C(C#N)c2nc3cc(C(F)(F)F)ccc3s2)c(Cl)c1=O (centres undefined)	ROMK mod -5
Cc1cccc(C=Nc2ccccc2C(N)=O)c1	none (no result: b-catenin transl)
O=C1NC(Cc2c[nH]c3ccccc23)C(=O)N1CCOc1ccc(F)cc1 (centres undefined)	none (no result: ROMK mod)
CCCC(=O)Nc1nc2ccc(S(=O)(=O)N3CCCCC3)cc2s1	none (no result: ROMK mod)
COc1ccc(-c2cc(C(=O)N3CCN(c4ccccn4)CC3)c3ccccc3n2)cc1	MT stabilize HCS 29 (no result: ROMK mod)
CCOC(=O)c1c(C)nc2c(c1-c1cc(OC)ccc1OC)C(=O)c1ccccc1-2	none (no result: ROMK mod)
COc1ccc(N=Cc2c(O)ccc3ccccc23)cc1	none
CCCc1ccc(OCC(=O)Nc2cc(S(=O)(=O)CC)ccc2O)cc1	none
CCOC(=O)C1(CCOc2ccccc2)CCN(Cc2ccc(-n3cccn3)cc2)CC1	none
CCOc1ccccc1NC1=CC(=O)CC(c2ccccc2)C1 (centres undefined)	MT stabilize HCS 25 (no result: ROMK mod)
COc1ccc(CCn2c(N)c(C(=O)NCc3ccco3)c3nc4ccccc4nc32)cc1OC	none (no result: ROMK mod)
CCCCCCNc1nc(-c2ccc(OC)cc2)c(CCC(=O)O)s1	none (no result: ROMK mod)
CC(C)N1CCC(N2CCN(C3CCCCCC3)CC2CCO)CC1 (centres undefined)	none
COc1ccccc1NC(=O)N(Cc1ccco1)Cc1cc2cc(C)cc(C)c2[nH]c1=O	MT stabilize HCS 26
OC(COCc1ccc(Cl)cc1)CN1CCc2ccccc2C1 (centres undefined)	none
O=C(CC1C(=O)NCCN1Cc1ccc(F)cc1)NCCCn1cccn1 (centres undefined)	none
Cc1[nH]c(=S)[nH]c(=O)c1Cc1ccc(OCC(C)C)cc1	MT stabilize HCS 15
NS(=O)(=O)c1ccc(NC(=O)C(Sc2ccccc2)c2ccccc2)cc1 (centres undefined)	none (no result: ROMK mod)
CC1CCCN(C(=O)CSCC(=O)Nc2nc(-c3cccs3)cs2)C1 (centres undefined)	none (no result: b-catenin transl, ROMK mod)
COc1ccccc1NC(=S)N(Cc1ccco1)Cc1cc2cccc(C)c2[nH]c1=O	none
